Laboratory results as given in ChEMBL document CHEMBL3804768, “Structure-Activity Relationship Studies of Mitogen Activated Protein Kinase Interacting Kinase (MNK) 1 and 2 and BCR-ABL1 Inhibitors Targeting Chronic Myeloid Leukemic Cells” (J Med Chem, 2016).
pIC50: −log10 of the molar value. Values after ≈ are worked out from the molar mass of the structure shown. Active and inactive are the calls of the source. The rule behind the calls is not given here.

How the values were obtained:
[1] = test system: Mus musculus; test: Toxicity in NOD-SCID mouse xenografted with human K562 cells over expressing eIF4E assessed as body weight loss at 100 to 200 mg/kg, po qd administered through oral gavage for 14 days; assay type: organism-based; settings: in vivo, 336 h
[2] = biological target: Mast/stem cell growth factor receptor Kit (Homo sapiens, UniProt P10721); test: Inhibition of human recombinant c-KIT expressed in insect cells using Poly(Glu:Tyr) as substrate in presence of [gamma32P]ATP
Chain of Mast/stem cell growth factor receptor Kit (P10721 whole entry): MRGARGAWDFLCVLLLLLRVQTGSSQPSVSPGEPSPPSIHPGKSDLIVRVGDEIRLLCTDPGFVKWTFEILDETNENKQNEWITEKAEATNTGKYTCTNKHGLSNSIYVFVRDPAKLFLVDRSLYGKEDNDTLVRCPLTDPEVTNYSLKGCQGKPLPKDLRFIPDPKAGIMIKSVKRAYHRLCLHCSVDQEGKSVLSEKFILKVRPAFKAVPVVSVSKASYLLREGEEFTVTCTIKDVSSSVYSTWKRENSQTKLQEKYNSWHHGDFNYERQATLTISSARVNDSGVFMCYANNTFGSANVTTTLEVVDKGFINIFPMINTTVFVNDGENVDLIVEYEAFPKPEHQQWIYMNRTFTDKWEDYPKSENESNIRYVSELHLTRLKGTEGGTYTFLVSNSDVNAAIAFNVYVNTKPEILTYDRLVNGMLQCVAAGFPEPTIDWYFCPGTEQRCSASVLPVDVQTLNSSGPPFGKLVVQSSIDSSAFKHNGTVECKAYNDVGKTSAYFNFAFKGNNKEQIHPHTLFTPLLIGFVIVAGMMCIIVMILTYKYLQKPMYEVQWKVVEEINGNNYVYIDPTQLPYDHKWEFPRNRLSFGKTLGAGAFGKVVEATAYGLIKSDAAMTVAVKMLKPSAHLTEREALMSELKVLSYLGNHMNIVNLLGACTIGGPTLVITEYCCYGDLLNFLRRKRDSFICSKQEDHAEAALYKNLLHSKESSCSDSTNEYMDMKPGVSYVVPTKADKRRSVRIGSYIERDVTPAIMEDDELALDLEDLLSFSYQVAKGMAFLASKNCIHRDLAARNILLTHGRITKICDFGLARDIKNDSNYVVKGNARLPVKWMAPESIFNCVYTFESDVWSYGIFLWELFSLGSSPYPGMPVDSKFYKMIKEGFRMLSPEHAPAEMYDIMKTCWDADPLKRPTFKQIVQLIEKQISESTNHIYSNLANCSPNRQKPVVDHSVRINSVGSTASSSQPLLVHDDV

[3] = Thermodynamic solubility in pH 4 pION buffer at 500 uM incubated for 18 hrs by UV-spectrophotometry; assay type: physicochemical; settings: read-out: Therm_solubility
[4] = biological target: Platelet-derived growth factor receptor alpha (Homo sapiens, UniProt P16234); test: Inhibition of human recombinant PDGFRalpha expressed in sf21 cells at 1 uM using Poly(Glu:Tyr) as substrate in presence of [gamma32P]ATP
Chain of Platelet-derived growth factor receptor alpha (P16234 whole entry, the tested form may be a part): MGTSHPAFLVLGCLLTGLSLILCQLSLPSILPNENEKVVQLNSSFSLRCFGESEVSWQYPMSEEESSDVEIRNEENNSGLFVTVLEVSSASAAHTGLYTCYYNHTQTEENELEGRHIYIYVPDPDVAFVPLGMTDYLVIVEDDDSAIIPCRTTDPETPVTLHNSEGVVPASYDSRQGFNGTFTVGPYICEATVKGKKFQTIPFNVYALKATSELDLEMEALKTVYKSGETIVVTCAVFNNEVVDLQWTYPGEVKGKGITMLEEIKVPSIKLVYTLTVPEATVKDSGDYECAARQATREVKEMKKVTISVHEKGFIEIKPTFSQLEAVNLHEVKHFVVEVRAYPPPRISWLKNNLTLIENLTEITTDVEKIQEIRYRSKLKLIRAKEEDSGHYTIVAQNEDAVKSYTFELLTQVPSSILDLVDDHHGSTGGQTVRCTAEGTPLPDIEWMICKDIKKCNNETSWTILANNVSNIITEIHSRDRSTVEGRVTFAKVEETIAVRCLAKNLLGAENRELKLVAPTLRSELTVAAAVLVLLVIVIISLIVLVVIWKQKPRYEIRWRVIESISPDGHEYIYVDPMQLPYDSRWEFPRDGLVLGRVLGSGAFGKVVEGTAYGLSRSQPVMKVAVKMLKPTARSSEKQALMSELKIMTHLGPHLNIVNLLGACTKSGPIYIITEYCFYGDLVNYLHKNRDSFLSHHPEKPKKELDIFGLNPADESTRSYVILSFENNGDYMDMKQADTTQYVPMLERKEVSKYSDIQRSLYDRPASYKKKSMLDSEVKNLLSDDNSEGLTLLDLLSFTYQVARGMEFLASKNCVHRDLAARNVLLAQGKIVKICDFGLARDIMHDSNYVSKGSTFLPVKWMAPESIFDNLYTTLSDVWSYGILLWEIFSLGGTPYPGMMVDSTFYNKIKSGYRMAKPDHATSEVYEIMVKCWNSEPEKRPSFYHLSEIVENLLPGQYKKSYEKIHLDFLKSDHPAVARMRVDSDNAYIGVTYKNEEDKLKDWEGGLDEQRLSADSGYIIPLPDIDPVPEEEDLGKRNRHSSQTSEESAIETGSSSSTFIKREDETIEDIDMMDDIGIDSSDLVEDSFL

[5] = biological target: MAP kinase-interacting serine/threonine-protein kinase 1 (Homo sapiens, UniProt Q9BUB5); test: Inhibition of N-terminal GST-tagged MNK1 kinase domain (37 to 341 residues) (unknown origin) expressed in Escherichia coli BL21(DE3) cells using JH3 peptide substrate preincubated for 10 mins followed by substrate addition measured after 60 mins by mobility shift assay
Chain of MAP kinase-interacting serine/threonine-protein kinase 1 (Q9BUB5 whole entry, the tested form may be a part): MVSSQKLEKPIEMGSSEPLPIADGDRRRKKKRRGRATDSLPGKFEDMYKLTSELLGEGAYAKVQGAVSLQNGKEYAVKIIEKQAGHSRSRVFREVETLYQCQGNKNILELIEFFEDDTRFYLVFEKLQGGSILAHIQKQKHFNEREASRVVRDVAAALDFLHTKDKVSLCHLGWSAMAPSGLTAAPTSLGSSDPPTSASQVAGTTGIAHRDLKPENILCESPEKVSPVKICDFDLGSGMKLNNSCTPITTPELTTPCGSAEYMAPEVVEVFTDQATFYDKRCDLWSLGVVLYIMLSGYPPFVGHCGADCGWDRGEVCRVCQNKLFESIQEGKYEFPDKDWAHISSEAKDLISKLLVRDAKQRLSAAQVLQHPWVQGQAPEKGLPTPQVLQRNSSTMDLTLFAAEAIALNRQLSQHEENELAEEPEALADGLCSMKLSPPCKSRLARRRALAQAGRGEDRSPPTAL

[6] = biological target: MAP kinase-interacting serine/threonine-protein kinase 2 (Homo sapiens, UniProt Q9HBH9); test: Inhibition of N-terminal GST-tagged MNK2 kinase domain (72 to 385 residues) (unknown origin) expressed in Escherichia coli BL21(DE3) cells using JH3 peptide substrate preincubated for 10 mins followed by substrate addition measured after 60 mins by mobility shift assay
Chain of MAP kinase-interacting serine/threonine-protein kinase 2 (Q9HBH9 whole entry, the tested form may be a part): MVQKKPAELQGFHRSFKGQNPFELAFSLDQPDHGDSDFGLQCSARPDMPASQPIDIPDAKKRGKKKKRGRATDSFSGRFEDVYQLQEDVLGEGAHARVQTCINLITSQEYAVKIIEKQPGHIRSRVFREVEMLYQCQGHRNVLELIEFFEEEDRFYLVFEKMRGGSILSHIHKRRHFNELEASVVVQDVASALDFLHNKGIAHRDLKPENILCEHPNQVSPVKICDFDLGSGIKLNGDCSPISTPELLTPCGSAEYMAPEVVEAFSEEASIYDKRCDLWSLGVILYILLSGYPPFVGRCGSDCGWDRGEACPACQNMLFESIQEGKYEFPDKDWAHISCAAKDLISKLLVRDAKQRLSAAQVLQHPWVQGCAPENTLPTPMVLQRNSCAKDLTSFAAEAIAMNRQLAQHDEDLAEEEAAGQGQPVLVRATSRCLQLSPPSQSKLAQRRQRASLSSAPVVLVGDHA

[7] = biological target: Fibroblast growth factor receptor 2 (Homo sapiens, UniProt P21802); test: Inhibition of human recombinant FGFR2 expressed in sf21 cells at 1 uM using Poly(Glu:Tyr) as substrate in presence of [gamma32P]ATP
Chain of Fibroblast growth factor receptor 2 (P21802 22-821 limits assumed): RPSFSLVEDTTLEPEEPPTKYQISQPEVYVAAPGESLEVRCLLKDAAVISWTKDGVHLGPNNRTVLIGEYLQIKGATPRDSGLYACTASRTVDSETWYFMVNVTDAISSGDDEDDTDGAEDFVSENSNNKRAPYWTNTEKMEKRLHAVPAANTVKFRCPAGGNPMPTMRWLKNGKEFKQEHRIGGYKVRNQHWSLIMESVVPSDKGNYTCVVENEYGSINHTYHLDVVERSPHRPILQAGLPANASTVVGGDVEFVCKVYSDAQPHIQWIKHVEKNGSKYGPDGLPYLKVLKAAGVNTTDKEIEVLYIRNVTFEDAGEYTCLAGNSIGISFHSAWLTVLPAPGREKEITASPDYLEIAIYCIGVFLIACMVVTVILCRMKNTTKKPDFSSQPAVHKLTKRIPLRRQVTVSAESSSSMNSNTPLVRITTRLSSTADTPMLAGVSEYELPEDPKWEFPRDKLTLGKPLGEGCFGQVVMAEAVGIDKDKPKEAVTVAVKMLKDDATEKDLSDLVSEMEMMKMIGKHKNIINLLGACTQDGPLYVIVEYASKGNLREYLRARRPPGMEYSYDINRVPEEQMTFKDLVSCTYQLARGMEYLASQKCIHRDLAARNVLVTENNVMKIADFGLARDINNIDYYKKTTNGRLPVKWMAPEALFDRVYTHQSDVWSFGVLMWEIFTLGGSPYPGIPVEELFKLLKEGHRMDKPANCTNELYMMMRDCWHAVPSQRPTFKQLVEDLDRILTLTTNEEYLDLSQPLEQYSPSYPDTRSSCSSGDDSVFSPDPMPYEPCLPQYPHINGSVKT

[8] = biological target: Tyrosine-protein kinase ABL1 (Homo sapiens, UniProt P00519, T315I); test: Inhibition of full length human recombinant N-terminal His-tagged ABL (2 to 1130 residues) T315I mutant expressed in baculovirus expression system using FL-peptide 2 substrate preincubated for 10 mins followed by substrate addition measured after 60 mins by mobility shift assay
How it was run: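 Buffer is 100 mM HEPES pH 7.5, 10 mM MgCl2, 0.004% Tween 20, 1 mM DTT, 0.003% Brij L23. Enzyme and compound sit 10 min before ATP/substrate is added. The reaction runs 60 min at room temperature, is stopped with 10 mM EDTA, and is read by mobility shift.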

[9] = biological target: Bcr/Abl fusion protein (Homo sapiens, UniProt P00519); test: Inhibition of BCR fused full length human recombinant N-terminal His-tagged ABL (2 to 1130 residues) expressed in baculovirus expression system using FL-peptide 2 substrate preincubated for 10 mins followed by substrate addition measured after 60 mins by mobility shift assay
[10] = Plasma protein binding in human; assay type: ADME, cell-free; settings: read-out: PPB (converted)
[11] = Antiproliferative activity against human BV173 cells after 48 hrs by Cell-Titer-Glo luminescent cell viability assay; assay type: functional; settings: BV-173, 48 h
How it was run: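 Cells seeded at 5000 per well in growth medium, exposed to serial doses from 0.003 μM to 50 μM for 48 h at 37 °C, 5% CO2. Viability was read by CellTiter-Glo luminescence and GI50 taken from the dose-response curve. Dose response was run in triplicate and the curve repeated twice. K562 eIF4E-overexpressing cells were cultured in RPMI with 10% FBS.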

[12] = Thermodynamic solubility in pH 7 pION buffer at 500 uM incubated for 18 hrs by UV-spectrophotometry; assay type: physicochemical; settings: read-out: Therm_solubility
[13] = Cmax in CD1 mouse at 50 mg/kg, po; assay type: ADME, organism-based; parameters: dose 50 mg/kg, route oral; settings: in vivo
[14] = biological target: Platelet-derived growth factor receptor beta (Homo sapiens, UniProt P09619); test: Inhibition of human recombinant PDGFRbeta expressed in sf21 cells using Poly(Glu:Tyr) as substrate in presence of [gamma32P]ATP
Chain of Platelet-derived growth factor receptor beta (P09619 whole entry): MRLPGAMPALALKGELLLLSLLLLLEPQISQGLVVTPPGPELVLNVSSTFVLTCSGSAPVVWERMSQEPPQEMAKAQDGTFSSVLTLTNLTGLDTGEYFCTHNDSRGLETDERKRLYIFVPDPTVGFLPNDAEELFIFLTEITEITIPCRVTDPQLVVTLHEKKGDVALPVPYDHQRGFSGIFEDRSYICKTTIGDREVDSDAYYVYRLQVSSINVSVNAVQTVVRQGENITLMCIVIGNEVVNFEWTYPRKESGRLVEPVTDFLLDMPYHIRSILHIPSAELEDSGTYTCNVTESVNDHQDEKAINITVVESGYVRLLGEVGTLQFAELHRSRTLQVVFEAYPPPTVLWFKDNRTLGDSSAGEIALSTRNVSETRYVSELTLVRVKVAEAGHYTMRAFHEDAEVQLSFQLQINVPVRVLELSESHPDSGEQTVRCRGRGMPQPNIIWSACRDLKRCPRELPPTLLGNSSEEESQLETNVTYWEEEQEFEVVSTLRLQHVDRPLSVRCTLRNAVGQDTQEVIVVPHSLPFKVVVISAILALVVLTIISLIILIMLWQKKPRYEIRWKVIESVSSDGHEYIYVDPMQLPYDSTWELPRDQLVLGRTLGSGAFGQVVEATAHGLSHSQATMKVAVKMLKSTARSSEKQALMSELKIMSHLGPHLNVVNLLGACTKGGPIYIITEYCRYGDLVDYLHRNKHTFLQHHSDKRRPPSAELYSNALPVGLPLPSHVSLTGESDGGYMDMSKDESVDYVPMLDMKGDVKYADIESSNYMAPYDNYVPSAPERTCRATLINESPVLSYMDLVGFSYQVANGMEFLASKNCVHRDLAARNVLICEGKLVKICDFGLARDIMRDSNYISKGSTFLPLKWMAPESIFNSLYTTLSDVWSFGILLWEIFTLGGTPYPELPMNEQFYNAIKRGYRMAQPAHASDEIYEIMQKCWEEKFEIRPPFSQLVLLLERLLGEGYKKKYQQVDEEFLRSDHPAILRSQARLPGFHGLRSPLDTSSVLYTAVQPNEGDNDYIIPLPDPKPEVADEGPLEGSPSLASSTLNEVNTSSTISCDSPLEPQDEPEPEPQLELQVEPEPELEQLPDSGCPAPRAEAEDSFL

[15] = AUC in CD1 mouse at 50 mg/kg, po; assay type: ADME, organism-based; settings: in vivo
[16] = Half life in CD1 mouse at 5 mg/kg, iv; assay type: ADME, organism-based; settings: in vivo
[17] = Clearance in CD1 mouse at 5 mg/kg, iv; assay type: ADME, organism-based; settings: in vivo
[18] = biological target: Tyrosine-protein kinase ABL1 (Homo sapiens) (UniProt P00519); test: Inhibition of ABL1 in human K562 cells over expressing eIF4E assessed as reduction in phosphorylation of Crkl at Tyr207 after 24 hrs by Western blot analysis; assay type: cell-based
How it was run: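 K562 eIF4E-overexpressing cells were treated at 100, 500 and 1000 nM for 24 h and lysed in RIPA buffer with SDS and protease/phosphatase inhibitors. Equal protein was resolved on 4-12% Bis-Tris gels and blotted to PVDF, with blocking in 5% BSA/PBST. The blot was probed overnight at 4 °C with a Bcr/Abl activity antibody cocktail for Crkl and phospho-Crkl Tyr207, and detected by ECL chemiluminescence.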

[19] = test system: Mus musculus; test: In vivo inhibition of MNK1/MNK2 in NOD-SCID mouse tumor xenografted with human K562 cells over expressing eIF4E assessed as inhibition of eIF4E phosphorylation at Ser209 at 50 mg/kg, po qd adminstered through oral gavage measured 4 hrs post dose by AlphaScreen SureFire assay; assay type: functional, organism-based
How it was run: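 Tumors were excised after the final day-14 oral dose (50 mg/kg) and flash frozen, then homogenized in SureFire lysis buffer with protease and phosphatase inhibitors. Lysate protein was normalized to 0.5 mg/mL by A280. Phospho-eIF4E Ser209 was read by AlphaScreen SureFire with 2 h acceptor and 2 h donor incubations at room temperature. Inhibition was calculated against the 0 h control signal.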

[20] = Clearance in CD1 mouse at 10 mg/kg, iv; assay type: ADME, organism-based; settings: in vivo
[21] = test system: Mus musculus; test: Toxicity in NOD-SCID mouse xenografted with human K562 cells over expressing eIF4E assessed as body weight loss at 100 mg/kg, po qd administered through oral gavage for 14 days; assay type: organism-based; settings: in vivo, 336 h
[22] = Half life in CD1 mouse at 10 mg/kg, iv; assay type: ADME, organism-based; settings: in vivo

SMILES	pIC50 [2]	solubility thermodynamic at 18 h, 500 µM [3]	inhibition [4]	pIC50 [5]	pIC50 [6]	inhibition [7]	pIC50 [8]	pIC50 [9]	fraction unbound [10]	GI50 [11]	solubility thermodynamic at 18 h, 500 µM [12]	Cmax [13]	pIC50 [14]	AUC [15]	inhibition [18]	inhibition [19]	further results
CCN1CCN(Cc2ccc(NC(=O)CNc3ccc(-c4ccc(NC(=O)C5CC5)nc4)cc3)cc2C(F)(F)F)CC1	6.05	128 µg/mL (≈ 220 µM)	> 99%	5.60	7.80	> 99%	7.30	7.05	0.0008	30 nM	0.1 µg/mL (≈ 0.172 µM)	2490 ng/mL	5.97	14300 ng·h/mL	Dose-dependent effect	Active	Activity [1]: Non-toxic; half-life [16]: 2.14 h; clearance [17]: 45 mL/min/kg
CN1CCN(Cc2ccc(NC(=O)CNc3ccc(-c4ccc(NC(=O)C5CC5)nc4)cc3F)cc2C(F)(F)F)CC1	5.82	183 µg/mL (≈ 313 µM)	> 99%	6.70	8.00	> 99%	7.70	8.00	0.0022	1 nM	3.8 µg/mL (≈ 6.5 µM)	1210 ng/mL	5.98	5130 ng·h/mL	Dose-dependent effect	Active	clearance [20]: 50 mL/min/kg; Activity [21]: Non-toxic; half-life [22]: 2.2 h
